# Measurements published in ChEMBL document CHEMBL3997808 (J Med Chem, 2017).
# Experiments:
# [1] = Volume of distribution at steady state in cynomolgus monkey at 1.2 mg/kg, iv; assay type: ADME, organism-based, Macaca fascicularis; details: in vivo, read-out: Vdss
# [2] = Drug metabolism in rat hepatocytes assessed as glucuronide metabolite M553 formation at 10 uM measured up to 4 hrs; assay type: ADME, cell-based, Hepatocyte
# How it was run: (§1)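 Compound at 10 μM was incubated with hepatocyte suspensions at 1 million cells/mL. Incubation ran at 37°C under 5% CO2:95% O2 for up to 4 h.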
# [3] = Clearance in rat at 1.1 mg/kg, iv; assay type: ADME, organism-based; details: in vivo
# [4] = Drug metabolism in rat hepatocytes assessed as glucuronide metabolite M569 formation at 10 uM measured up to 4 hrs; assay type: ADME, cell-based, Hepatocyte; how it was run: as §1
# [5] = Drug metabolism in human hepatocytes assessed as (S)-5-benzyl-N-(4-oxo-2,3,4,5-tetrahydrobenzo[b][1,4]oxazepin-3-yl)-1H-1,2,4-triazole-3-carboxamide formation at 10 uM measured up to 4 hrs; assay type: ADME, cell-based, Hepatocyte; how it was run: as §1
# [6] = Drug metabolism in rat hepatocytes assessed as 5-(hydroxy(phenyl)methyl)-N-((S)-5-methyl-4-oxo-2,3,4,5-tetrahydrobenzo[b][1,4]oxazepin-3-yl)-1H-1,2,4-triazole-3-carboxamide formation at 10 uM measured up to 4 hrs; assay type: ADME, cell-based, Hepatocyte; how it was run: as §1
# [7] = molecular target: Cytochrome P450 2C9 (Homo sapiens, UniProt P11712); assay: Inhibition of recombinant human CYP2C9; assay type: ADME
# Chain of Cytochrome P450 2C9 (P11712 whole entry): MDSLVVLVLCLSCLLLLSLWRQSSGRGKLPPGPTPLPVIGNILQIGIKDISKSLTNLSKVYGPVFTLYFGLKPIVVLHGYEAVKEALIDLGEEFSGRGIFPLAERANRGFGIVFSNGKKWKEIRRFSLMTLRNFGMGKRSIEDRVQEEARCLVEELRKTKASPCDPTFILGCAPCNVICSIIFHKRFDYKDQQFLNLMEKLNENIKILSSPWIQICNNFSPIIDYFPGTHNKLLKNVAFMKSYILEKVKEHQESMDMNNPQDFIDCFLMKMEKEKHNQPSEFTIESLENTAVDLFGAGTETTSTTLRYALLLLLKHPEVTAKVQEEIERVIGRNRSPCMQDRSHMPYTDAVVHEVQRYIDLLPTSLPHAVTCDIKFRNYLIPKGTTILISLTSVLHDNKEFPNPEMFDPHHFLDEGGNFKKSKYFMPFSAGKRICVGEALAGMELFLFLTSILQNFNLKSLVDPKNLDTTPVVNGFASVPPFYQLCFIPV
# [8] = Drug metabolism in human hepatocytes assessed as 5-(hydroxy(phenyl)methyl)-N-((S)-5-methyl-4-oxo-2,3,4,5-tetrahydrobenzo[b][1,4]oxazepin-3-yl)-1H-1,2,4-triazole-3-carboxamide formation at 10 uM measured up to 4 hrs; assay type: ADME, cell-based, Hepatocyte; how it was run: as §1
# [9] = tested on: Brain; assay: Drug uptake in Han Wistar rat brain at 2 mg/kg, iv administered as 4 hrs infusion; assay type: ADME, organism-based; details: in vivo
# How it was run: (§2)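 Rats received a 4 h iv infusion, after which terminal tissue samples were collected. Parent drug concentrations were measured in each tissue and compared with blood levels.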
# [10] = tested on: Kidney; assay: Drug uptake in Han Wistar rat kidney at 2 mg/kg, iv administered as 4 hrs infusion; assay type: ADME, organism-based; details: in vivo; how it was run: as §2
# [11] = molecular target: T1, Receptor-interacting serine/threonine-protein kinase 1 (Mus musculus, UniProt Q60855); assay: Displacement of (14-(2-{[3-({2-{[4-(cyanomethyl)phenyl]amino}-6-[(5-cyclopropyl-1H-pyrazol-3-yl)-amino]-4-pyrimidinyl}amino)propyl]amino}-2-oxoethyl)-16,16,18,18-tetramethyl-6,7,7a,8a,9,10,16,18-octahydrobenzo[2'',3'']indolizino-[8'',7'':5',6']pyrano[3',2':3,4]pyrido[1,2-a]indol-5-ium-2-sulfonate from mouse RIP1 (1 to 378 residues) expressed in baculovirus infected insect cells measured for 50 mins by fluorescence polarization assay
# T1 sequence (Q60855 whole entry): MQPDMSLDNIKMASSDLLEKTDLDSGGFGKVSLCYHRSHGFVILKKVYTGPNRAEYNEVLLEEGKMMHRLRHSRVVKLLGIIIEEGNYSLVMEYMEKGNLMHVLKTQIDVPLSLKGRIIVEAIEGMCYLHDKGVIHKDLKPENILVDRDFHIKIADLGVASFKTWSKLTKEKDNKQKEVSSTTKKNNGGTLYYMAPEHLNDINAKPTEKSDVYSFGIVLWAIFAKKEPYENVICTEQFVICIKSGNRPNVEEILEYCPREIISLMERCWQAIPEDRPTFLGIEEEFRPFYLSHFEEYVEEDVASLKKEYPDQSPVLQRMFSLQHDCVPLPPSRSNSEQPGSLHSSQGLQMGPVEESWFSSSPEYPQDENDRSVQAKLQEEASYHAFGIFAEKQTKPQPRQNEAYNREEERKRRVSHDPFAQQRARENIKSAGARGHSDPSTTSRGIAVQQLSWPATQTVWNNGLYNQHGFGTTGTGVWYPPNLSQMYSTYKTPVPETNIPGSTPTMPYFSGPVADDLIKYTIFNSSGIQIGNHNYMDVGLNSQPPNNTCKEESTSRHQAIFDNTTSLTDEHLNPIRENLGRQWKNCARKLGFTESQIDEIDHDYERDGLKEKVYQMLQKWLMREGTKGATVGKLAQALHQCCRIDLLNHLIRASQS
# How it was run: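 Competitive FP binding assay in which test compounds displace a fluorescently labeled ATP-competitive ligand from RIP1.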
# [12] = Cmax in cynomolgus monkey at 1.9 mg/kg, po; assay type: ADME, organism-based, Macaca fascicularis; set-up: dose 1.9 mg/kg, route oral; details: in vivo
# [13] = Volume of distribution at steady state in rat at 1.1 mg/kg, iv; assay type: ADME, organism-based; details: in vivo, read-out: Vdss
# [14] = Fraction unbound in cynomolgus monkey blood; assay type: ADME, tissue-based, Macaca fascicularis
# [15] = Fraction unbound in human blood; assay type: ADME, tissue-based
# [16] = Lipophilicity, log D of the compound at pH 7.4 by RP-HPLC method; assay type: physicochemical; details: buffer
# How it was run: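 Chromatographic hydrophobicity index (CHI) log D at pH 7.4, calculated from the retention time in a fast-gradient reverse-phase HPLC run.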
# [17] = Clearance in cynomolgus monkey at 1.2 mg/kg, iv; assay type: ADME, organism-based, Macaca fascicularis; details: in vivo
# [18] = tested on: MDR1; assay: Permeability across dog MDCK cells expressing MDR1; assay type: ADME, cell-based, Canis lupus familiaris; details: read-out: permeability
# [19] = Tmax in cynomolgus monkey at 1.9 mg/kg, po; assay type: ADME, organism-based, Macaca fascicularis; details: in vivo
# [20] = tested on: Colon; assay: Drug uptake in Han Wistar rat colon at 2 mg/kg, iv administered as 4 hrs infusion; assay type: ADME, organism-based; details: in vivo; how it was run: as §2
# [21] = Drug metabolism in human hepatocytes assessed as glucuronide metabolite M553 formation at 10 uM measured up to 4 hrs; assay type: ADME, cell-based, Hepatocyte; how it was run: as §1
# [22] = Drug metabolism in human hepatocytes assessed as (S)-3-amino-5-methyl-2,3-dihydrobenzo[b][1,4]oxazepin-4(5H)-one formation at 10 uM measured up to 4 hrs; assay type: ADME, cell-based, Hepatocyte; how it was run: as §1
# [23] = Stability in cynomolgus monkey microsomes measured up to 45 mins; assay type: ADME, Macaca fascicularis, Microsome; details: 0.75 h
# [24] = Drug metabolism in rat hepatocytes assessed as (S)-5-benzyl-N-(4-oxo-2,3,4,5-tetrahydrobenzo[b][1,4]oxazepin-3-yl)-1H-1,2,4-triazole-3-carboxamide formation at 10 uM measured up to 4 hrs; assay type: ADME, cell-based, Hepatocyte; how it was run: as §1
# [25] = Half-life in cynomolgus monkey at 1.2 mg/kg, iv; assay type: ADME, organism-based, Macaca fascicularis; details: in vivo
# [26] = Kinetic solubility in phosphate buffer saline at pH 7.4 by chemiluminescence nitrogen detection method; assay type: physicochemical; details: phosphate buffered saline, read-out: Kinetic_solubility
# How it was run: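 Kinetic aqueous solubility measured by chemiluminescent nitrogen detection (CLND) in phosphate-buffered saline pH 7.4. The solution was prepared from a DMSO stock of the inhibitor.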
# [27] = tested on: Liver; assay: Drug uptake in Han Wistar rat liver at 2 mg/kg, iv administered as 4 hrs infusion; assay type: ADME, organism-based; details: in vivo; how it was run: as §2
# [28] = Drug metabolism in cynomolgus monkey hepatocytes assessed as glucuronide metabolite M569 formation at 10 uM measured up to 4 hrs; assay type: ADME, cell-based, Macaca fascicularis, Hepatocyte; how it was run: as §1
# [29] = Tmax in rat at 2.1 mg/kg, po; assay type: ADME, organism-based; details: in vivo
structure (smiles),measurement,setting,value
CN1C(=O)[C@@H](NC(=O)c2nnc(Cc3ccccc3)[nH]2)COc2ccccc21 [GSK2982772],Vd,[1],2.2 L/kg
same,Drug metabolism,[2],Metabolite_Detected
same,clearance,[3],17 mL/min/kg
same,Drug metabolism,[4],Metabolite_Detected
same,Drug metabolism,[5],Metabolite_Detected
same,Drug metabolism,[6],Metabolite_Detected
same,IC50,[7],25 µM
same,Drug metabolism,[8],Metabolite_Detected
same,Drug uptake,[9],4%
same,Drug uptake,[10],Active
same,IC50,[11],2.5 µM
same,Cmax,[12],720 ng/mL
same,Vd,[13],2.7 L/kg
same,fraction unbound,[14],0.11
same,fraction unbound,[15],0.074
same,chromatographic logD,[16],3.8
same,clearance,[17],10 mL/min/kg
same,Papp,[18],21 ×10⁻⁶ cm/s
same,Tmax,[19],1.8 h
same,Drug uptake,[20],Active
same,Drug metabolism,[21],Metabolite_Detected
same,Drug metabolism,[22],Metabolite_Detected
same,Stability,[23],Stable
same,Drug metabolism,[24],Metabolite_Detected
same,half-life,[25],6.5 h
same,solubility kinetic,[26],100 µg/mL
same,Drug uptake,[27],Active
same,Drug metabolism,[28],Metabolite_Detected
same,Tmax,[29],0.25 h
